Measurements published in ChEMBL document CHEMBL4422683, “Synthesis of 2-,4,-6-, and/or 7-substituted quinoline derivatives as human dihydroorotate dehydrogenase (hDHODH) inhibitors and anticancer agents: 3D QSAR-assisted design” (Bioorg Med Chem Lett, 2019).

What was measured:
MDA-MB-231 = assay: Antiproliferative activity against human MDA-MB-231 cells after 48 hrs by MTT assay; assay type: functional, cell-based; conditions: MDA-MB-231, 48 h
Procedure, shortened: (§1)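 MTT antiproliferative screen on human colorectal adenocarcinoma HT-29 and breast cancer MDA-MB-231 cells. Cell growth inhibition IC50 was read from the dose-response curve.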

[1] = target: Dihydroorotate dehydrogenase (quinone), mitochondrial (Homo sapiens, UniProt Q02127); assay: Inhibition of human recombinant N-terminal His-tagged DHODH (31 to 395 residues) expressed in Escherichia coli using DHO as substrate measured after 20 mins by DCPI dye-based assay
Sequence of Dihydroorotate dehydrogenase (quinone), mitochondrial (Q02127 whole entry, the tested form may be a part): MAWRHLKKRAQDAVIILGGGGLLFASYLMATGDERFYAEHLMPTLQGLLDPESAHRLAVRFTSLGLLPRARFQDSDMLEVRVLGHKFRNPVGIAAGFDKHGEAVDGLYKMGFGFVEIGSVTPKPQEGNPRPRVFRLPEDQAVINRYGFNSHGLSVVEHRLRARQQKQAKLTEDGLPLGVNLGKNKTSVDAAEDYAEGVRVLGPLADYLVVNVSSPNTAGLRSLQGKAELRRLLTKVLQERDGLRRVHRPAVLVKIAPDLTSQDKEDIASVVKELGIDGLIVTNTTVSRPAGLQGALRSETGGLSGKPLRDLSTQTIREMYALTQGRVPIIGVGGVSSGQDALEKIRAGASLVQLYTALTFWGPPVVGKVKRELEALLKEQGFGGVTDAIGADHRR

HT-29 = assay: Antiproliferative activity against human HT-29 cells after 48 hrs by MTT assay; assay type: functional, cell-based; conditions: HT-29, 48 h; procedure, shortened: as §1

| SMILES | IC50 (MDA-MB-231) | IC50 [1] | IC50 (HT-29) |
| --- | --- | --- | --- |
| Cc1ccc2nc(-c3ccc(F)cc3)cc(COCc3ccccc3)c2c1 | > 100 µM | 13.4 µM | > 100 µM |
| Clc1ccc(-c2cc(COCc3ccccc3)c3cc(Cl)c(Cl)cc3n2)cc1 | > 100 µM | 1.22 µM | 16.8 µM |
| CC(=O)O[C@H]1C(=O)[C@@]2(C)[C@H]([C@H](OC(=O)c3ccccc3)[C@]3(O)C[C@H](OC(=O)[C@H](O)[C@@H](NC(=O)c4ccccc4)c4ccccc4)C(C)=C1C3(C)C)[C@]1(OC(C)=O)CO[C@@H]1C[C@@H]2O [PACLITAXEL] | 13.2 µM |  | 14.6 µM |
| Cc1c(-c2ccc(-c3ccccc3F)cc2)nc2ccc(F)cc2c1C(=O)O [BREQUINAR SODIUM] | 12.5 µM |  | 14 µM |
| Cc1ccc2nc(-c3ccc(Cl)cc3)cc(COCc3ccccc3)c2c1 | > 100 µM |  | > 100 µM |
| Cc1ccc2nc(-c3ccc(F)cc3)cc(C(=O)OCc3ccccc3)c2c1 | 13.2 µM | 1.56 µM | 15.1 µM |
| COc1ccc(-c2cc(COCc3ccccc3)c3cc(C)ccc3n2)cc1 | > 100 µM |  | > 100 µM |

Further lines, results first:

| IC50 (MDA-MB-231) | IC50 [1] | IC50 (HT-29) | SMILES |
| --- | --- | --- | --- |
| > 100 µM | 7.48 µM | 48.7 µM | O=C(OCc1ccccc1)c1cc(-c2ccc(Cl)cc2)nc2cc(Cl)c(Cl)cc12 |
| > 100 µM | 15.5 µM | > 100 µM | COc1ccc(-c2cc(COCc3ccccc3)c3cc(Cl)c(Cl)cc3n2)cc1 |
| 20.5 µM | 1.96 µM | 17.3 µM | COc1ccc(-c2cc(C(=O)OCc3ccccc3)c3cc(C)ccc3n2)cc1 |
| 39.2 µM | 3.34 µM | 42.2 µM | COc1ccc(-c2cc(C(=O)OCc3ccccc3)c3cc(Cl)c(Cl)cc3n2)cc1 |
| > 100 µM | 7.37 µM | > 100 µM | Cc1ccc2nc(-c3ccc(Cl)cc3)cc(C(=O)OCc3ccccc3)c2c1 |
